Experiment [1] relates to Mycobacterium tuberculosis. The experiment is described as follows: Bactericidal activity against Mycobacterium tuberculosis H37Rv under aerobic condition by broth dilution method. It counts as functional. The method in brief: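 MIC taken as the micromolar concentration inhibiting 99% of growth of an Mtb inoculum.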
In experiment [2] the test system is Mycobacterium tuberculosis. Nature of the experiment: Mycobactericidal activity against Mycobacterium tuberculosis H37Rv assessed as minimum anaerobicidal concentration required for 1 log reduction in bacterial numbers after 1 week under hypoxic non replicating condition. It counts as functional. The method in brief: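 Mtb adapted to hypoxia was exposed to compound for 1 week. MAC taken as the micromolar concentration giving a 1 log drop in bacterial numbers.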

For experiment [3], the target named is Deazaflavin-dependent nitroreductase (Mycobacterium tuberculosis) (UniProt P9WP15). The experiment is described as follows: Ratio of Kcat to Km for Mycobacterium tuberculosis Rv3547 expressed in Escherichia coli co-transfected with maltose-binding fusion protein. The method in brief:
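Ddn (Rv3547) expressed in E. coli as a maltose-binding protein fusion and purified on amylose resin. Activity followed as time- and enzyme-dependent reoxidation of reduced F420 (F420H2), with the nitroimidazole as substrate. Kinetic values given as kcat/Km (min–1 μM–1).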

For experiment [4] the target is unchanged. Nature of the experiment: Binding affinity to Mycobacterium tuberculosis Rv3547 assessed as nitrous acid production by Griess method in presence of cofactor F420H2. The method in brief:
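Purified Ddn incubated with the nitroimidazole and F420H2. Reduction monitored as nitrite formation, read with Griess reagent.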

The structures appear in SMILES notation. Converted amounts (≈) assume the structure as drawn.

Deazaflavin-dependent nitroreductase (Mycobacterium tuberculosis), sequence (P9WP15 whole entry, the tested form may be a part): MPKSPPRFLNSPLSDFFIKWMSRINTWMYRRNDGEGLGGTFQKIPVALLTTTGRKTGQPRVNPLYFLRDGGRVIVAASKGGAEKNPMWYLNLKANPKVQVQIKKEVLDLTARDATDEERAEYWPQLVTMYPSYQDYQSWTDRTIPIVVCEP

As to `O=[N+]([O-])c1cn2c(n1)OC[C@@H](NCc1ccc(OCc3ccc(OC(F)(F)F)cc3)cc1)C2`, the MIC99 in experiment [1] was 0.16 µM (≈ 0.0743 µg/mL). In addition, the Activity in experiment [2] turned out to be 2.1 µM.

`O=[N+]([O-])c1cn2c(n1)OC[C@@H](NCCCCc1ccc(OC(F)(F)F)cc1)C2` had an MIC99 in experiment [1] of 0.04 µM (≈ 0.016 µg/mL). Besides, the Activity in experiment [2] was 8.1 µM.

On to `O=[N+]([O-])c1cn2c(n1)NC[C@@H](OCc1ccc(OC(F)(F)F)cc1)C2`, for which the MIC99 in experiment [1] amounted to 0.8 µM (≈ 0.287 µg/mL). Moreover, the Activity in experiment [2] was found to be 130 µM.

In the case of `O=[N+]([O-])c1cn2c(n1)OC[C@@H](OCc1ccc(OC(F)(F)F)cc1)C2` [PRETOMANID], the Ratio in experiment [3] turned out to be 0.145. Besides, the figures for the Activity entry in experiment [4] and in experiment [2] were “Dose-dependent effect” and 12 µM, respectively. In experiment [1], this compound gave an MIC99 of 0.8 µM (≈ 0.287 µg/mL).

In turn, `O=[N+]([O-])c1cn2c(n1)OC[C@@H](NCc1ccc(OC(F)(F)F)cc1)C2` gave an MIC99 in experiment [1] of 0.4 µM (≈ 0.143 µg/mL). The Activity in experiment [2] stood at 8 µM.

Regarding `O=[N+]([O-])c1cn2c(n1)OC[C@H](OCc1ccc(OC(F)(F)F)cc1)C2`, the Ratio in experiment [3] is 0.016. In experiment [1], this compound registered an MIC99 of 110 µM (≈ 39.5 µg/mL). The Activity in experiment [2] stood at 250 µM.

In the case of `O=CN1CC(OCc2ccc(OC(F)(F)F)cc2)Cn2cc([N+](=O)[O-])nc21` (single isomer, unassigned), the MIC99 in experiment [1] is 6.3 µM (≈ 2.43 µg/mL). In experiment [2], the Activity was found to be 31 µM.

In experiment [1], `O=[N+]([O-])c1cn2c(n1)SC[C@@H](OCc1ccc(OC(F)(F)F)cc1)C2` gave an MIC99 of 1.2 µM (≈ 0.45 µg/mL). The Activity in experiment [2] turned out to be 25 µM.

In the case of `CCCCc1ccc(CN[C@@H]2COc3nc([N+](=O)[O-])cn3C2)cc1`, in experiment [1], the MIC99 turned out to be 0.78 µM (≈ 0.258 µg/mL). The Activity in experiment [2] was 75 µM.

Consider `O=[N+]([O-])c1cn2c(n1)OC[C@@H](NCCc1ccc(OC(F)(F)F)cc1)C2`, for which the MIC99 in experiment [1] is 0.04 µM (≈ 0.0149 µg/mL). Moreover, the Activity in experiment [2] is 2 µM.

Regarding `O=[N+]([O-])c1cn2c(n1)OC[C@@H](NCCCc1ccc(OC(F)(F)F)cc1)C2`, the MIC99 in experiment [1] worked out at 0.08 µM (≈ 0.0309 µg/mL). For the same compound, the Activity in experiment [2] stood at 3.1 µM.

The values above are taken from ChEMBL document CHEMBL1154512, “PA-824 kills nonreplicating Mycobacterium tuberculosis by intracellular NO release” (2008).
